Experimental data taken from ChEMBL document CHEMBL2046315, “Design, synthesis and structure-activity relationships of 5-alkylaminolquinolines as a novel series of CRF1 receptor antagonists” (Bioorg Med Chem Lett, 2012).

Tests used:
[1] = target: T1, Corticotropin-releasing factor receptor 1 (Homo sapiens, UniProt P34998); experiment: Displacement of [125I]-CRF from human CRF1 receptor expressed in HEK293 cells after 2 hrs by scintillation proximity assay; format: cell-based
T1 sequence (P34998 whole entry): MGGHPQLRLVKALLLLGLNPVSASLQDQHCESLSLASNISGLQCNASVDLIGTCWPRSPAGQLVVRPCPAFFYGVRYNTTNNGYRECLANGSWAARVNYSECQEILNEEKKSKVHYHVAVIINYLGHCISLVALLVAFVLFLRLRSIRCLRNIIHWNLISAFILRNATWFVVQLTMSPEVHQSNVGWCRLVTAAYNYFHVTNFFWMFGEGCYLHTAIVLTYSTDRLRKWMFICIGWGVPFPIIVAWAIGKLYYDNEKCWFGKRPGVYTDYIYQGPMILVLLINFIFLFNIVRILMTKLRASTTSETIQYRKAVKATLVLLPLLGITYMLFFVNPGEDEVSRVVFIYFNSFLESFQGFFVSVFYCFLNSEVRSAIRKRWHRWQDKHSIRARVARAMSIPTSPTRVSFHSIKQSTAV
Procedure, shortened: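 Membranes (5 µg/well) with WGA-coated SPA beads and 0.1 nM [125I]-human/rat CRF. Assay buffer is phosphate-buffered saline with 10 mM MgCl2, 2 mM EGTA, 1.5% BSA and protease inhibitors, pH 7.0. Nonspecific binding defined with 0.4 µM sauvagine. Incubated over 2 h at room temperature and counted after centrifugation. Specific binding expressed as % of total; IC50 from concentration-response curve.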

[2] = target: T1, Corticotropin-releasing factor receptor 1; experiment: Antagonist activity at human CRF1 receptor expressed in HEK293 cells assessed as inhibition of CRF-stimulated intracellular cAMP accumulation preincubated for 30 mins measured after 30 mins by enzyme immunoassay; format: functional, cell-based
Procedure, shortened: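 Cells seeded at 5 × 10^4/well in DMEM with 0.1% FBS and 1 mM IBMX, pre-incubated 30 min, then test compound added for 30 min at 37 °C. Stimulation with 1 nM human/rat CRF for 30 min at 37 °C, followed by cell lysis. cAMP measured by EIA, basal (no CRF) subtracted, expressed as % of total production. IC50 from concentration-response curve.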

Row | SMILES | IC50 [1] [nM] | IC50 [2] [nM]
1 | COCc1cc(OC)c(Oc2nc3cccc(N(CC4CCOCC4)CC4CC4)c3cc2C)c(OC)c1 | 762 | 
2 | CCN(CC1CCOCC1)c1cccc2nc(Oc3c(OC)cc(COC)cc3OC)c(C)cc12 | 646 | 
3 | COCc1cc(OC)c(Oc2nc3cccc(N(CC4CC4)C4CCOCC4)c3cc2C)c(OC)c1 | 157 | 
4 | CCN(c1cccc2nc(Oc3c(OC)cc(COC)cc3OC)c(C)cc12)C1CCOCC1 | 323 | 
5 | CCC(CC)Nc1cccc2nc(Oc3c(OC)cc(COC)cc3OC)c(C)cc12 | > 1000 | 
6 | COCc1cc(OC)c(Oc2nc3cccc(NC4CCCCC4)c3cc2C)c(OC)c1 | > 1000 | 
7 | CCN(Cc1ccncc1)c1cccc2nc(Oc3c(OC)cc(COC)cc3OC)c(C)cc12 | > 1000 | 
8 | CCCC(CCC)Nc1cccc2nc(Nc3c(C)cc(C)cc3C)c(C)nc12 | 197 | 
9 | CCCN(CCC)c1cccc2nc(N(C)c3c(C)cc(C)cc3C)c(=O)n(C)c12 | > 1000 | 
10 | Cc1cc(C)c(Nc2nc3cccc(N(CC4CC4)CC4CC4)c3cc2C)c(C)c1 | 75 | 
11 | Cc1cc(C)c(Nc2nc3cccc(N(CC4CCOCC4)CC4CC4)c3cc2C)c(C)c1 | 742 | 
12 | Cc1cc(C)c(Nc2nc3cccc(N(CC4CC4)C4CCOCC4)c3cc2C)c(C)c1 | 90 | 255

Now from value to molecule:

Row | IC50 [1] [nM] | IC50 [2] [nM] | SMILES
13 | 79 |  | CCCN(CCC)c1cccc2nc(Oc3c(C)cc(C)cc3C)c(C)cc12
14 | 138 | 163 | CCCN(CCC)c1cccc2nc(Oc3c(OC)cc(COC)cc3OC)c(C)cc12
15 | 70 | 167 | CCN(CC)c1cccc2nc(Oc3c(OC)cc(COC)cc3OC)c(C)cc12
16 | 155 | 563 | CCCN(CCC)c1cccc2nc(Nc3c(C)cc(C)cc3C)c(C)nc12
17 | 100 | 469 | CCCN(CCC)c1cccc2nc(Nc3c(C)cc(C)cc3C)c(=O)[nH]c12
18 | 672 |  | CCCN(CCC)c1cccc2nc(Nc3c(C)cc(C)cc3C)c(=O)n(C)c12
19 | 88 | 372 | CCCN(CCC)c1cccc2nc(Nc3c(C)cc(C)cc3C)c(C)cc12
20 | 472 |  | CCCN(CCC)c1cccc2nc(Nc3c(OC)cc(COC)cc3OC)c(C)cc12
21 | > 1000 |  | CCCN(CCC)c1cccc2nc(Nc3c(OC)cc(OC)cc3OC)c(C)cc12
